According to ChEMBL document CHEMBL4513216, “Probing the Open Global Health Chemical Diversity Library for Multistage-Active Starting Points for Next-Generation Antimalarials” (ACS Infect Dis, 2020):

Experiment: Toxicity liver stage against HepG2, at 10uM
Format: cell-based
Parameters: test concentration 10 uM, cell line HepG2-A16-CD81EGFP
Details: human, HepG2-A16-CD81EGFP cells; read-out: INHIBITION
Method in brief: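 Uninfected HepG2-A16-CD81EGFP cells, 3 × 10^3 per well, 1536-well, plated on prespotted compound at 10 μM final, parasite-free screening media added to match infected plates; puromycin 10 μM positive, DMSO 0.5% negative; run in parallel with 48 h PbLuc assay at 37 °C, 5% CO2; viability by CellTiter-Glo luminescence, normalized to controls.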

Compared with `CCCc1nc(CN(CC)C(=O)c2ccc3c(c2)nnn3C)no1`, `CCCc1noc(CCC(=O)Nc2cc(C(F)(F)F)c[nH]c2=O)n1` is lower in cytotoxicity at 10 µM: 9.43% for the first, -7.21% for the second.

Going from `CC(C)NC(=O)N1CCN(CC2CC2)c2ncccc2C1` to `CC(C)CC(NC(=O)c1ccc[nH]1)C(=O)N1CCC(CO)CC1` (stereo not drawn), the cytotoxicity at 10 µM rises from -108% to 6.74%.

First: CCN(CC1COc2ccccc2O1)C(=O)C1=NN(C)C(=O)CC1 (stereo not drawn)
Second: CN(CC(=O)NC(C)(C)C)Cc1cccc2c1OCCO2
The cytotoxicity at 10 µM of the first is lower: -39.6% for the first, -26.5% for the second.

First: CC1CN(C(=O)NCCCn2cncn2)CCO1 (stereo not drawn)
Second: Cc1cc(C)n(CCC(=O)N2CCCC(n3cncn3)C2)n1 (stereo not drawn)
The cytotoxicity at 10 µM of the first is lower: -6.82% for the first, -5.05% for the second.

Going from `Cc1csc(N2CCCN(C(=O)c3cccs3)CC2)n1` to `O=C(c1cccnc1O)N1CCCN(c2cccnn2)CC1`, the cytotoxicity at 10 µM rises from -8.08% to 6.82%.

Compared with `O=C(Cc1ccccc1)N1CCC2(CC(=O)N(c3ccsc3)C2)C1` (stereo not drawn), `NCCC(=O)N1CCC2(CC1)CN(C(=O)Cc1cccc(Cl)c1)CCO2` is higher in cytotoxicity at 10 µM: -10.2% for the first, 5.56% for the second.

First: NC(=O)CN1CCC(NC(=O)COCCOc2ccccc2)CC1
Second: Cc1nc(C)n(CC2CN(CCCOc3ccccc3)CCO2)n1 (stereo not drawn)
The cytotoxicity at 10 µM of the first is lower: -9.46% for the first, -0.924% for the second.

Compared with `O=C(CN1CCCS1(=O)=O)Nc1ccc(OC(F)F)cc1`, `CCN(Cc1cnn(C)c1)S(=O)(=O)c1ccc(NC(C)=O)cc1` is higher in cytotoxicity at 10 µM: 1.34% for the first, 3.59% for the second.

Compared with `CNc1ncc(CN(C)C(=O)c2cccc(Cn3cccn3)c2)cn1`, `CN1CCCC1c1cncc(C(=O)NCc2ccccc2)n1` (stereo not drawn) is lower in cytotoxicity at 10 µM: 1.32% for the first, -1.67% for the second.

First: Cc1noc(C)c1-c1nc(C2CCCNC2)ccc1CO (stereo not drawn)
Second: Cc1cc(N2CCC(c3ncc[nH]3)CC2)cc(C)n1
The cytotoxicity at 10 µM of the first is lower: -21.3% for the first, -1.95% for the second.

Going from `c1ccc(CCN2CCN(C3CCOC4(CCOCC4)C3)CC2)nc1` (stereo not drawn) to `O=C(Nc1cccc(N2CCN(CC3CC3)CC2)c1)C1CCOC1` (stereo not drawn), the cytotoxicity at 10 µM falls from 2.1% to 1.68%.

Compared with `Cc1nn(CC(=O)N2CCN(c3ccncc3)CC2)c(C)c1Cl`, `Cc1noc(-c2cccnc2N2CCN(c3cnn(C)c3)CC2)n1` is higher in cytotoxicity at 10 µM: -17.8% for the first, 1.12% for the second.

Going from `CNC(=O)[C@H]1C[C@@H]2CN(C(=O)c3ccncc3)C[C@@H]2N1S(C)(=O)=O` to `CNC(=O)[C@@H]1C[C@@H](NC(=O)Cc2cccs2)CN1C1CCOCC1`, the cytotoxicity at 10 µM rises from -5.98% to 2.7%.

Going from `CN(Cc1ccccc1)CC(O)Cn1cnc2ccccc2c1=O` (stereo not drawn) to `F[C@@H]1CN(Cc2cccnc2)C[C@@H]1OCc1nc2ccccc2[nH]1`, the cytotoxicity at 10 µM rises from -5.02% to 5.22%.

Going from `CC1CCN(C(=O)c2sccc2-n2cnnn2)CC1` to `O=C(c1ccc(N2CCCC2)nc1)N1CCCC(n2cncn2)C1` (stereo not drawn), the cytotoxicity at 10 µM falls from 9.33% to -5.22%.

First: O=C(O)C1(Cc2ccccc2F)CCCN(c2ncnc3[nH]ccc23)C1 (stereo not drawn)
Second: O=C(O)C1(Cc2ccccc2Cl)CCN(c2ncccc2F)CC1
The cytotoxicity at 10 µM of the first is higher: -0.44% for the first, -12.3% for the second.

Compared with `Cc1nccc(-c2cccc(NCC(=O)N3CCNC3=O)c2)n1`, `O=C(NCC(=O)N1CCc2ccccc2C1)c1cnccn1` is lower in cytotoxicity at 10 µM: 1.9% for the first, -4.81% for the second.

First: COCCN1CCCC(O)(CN2CCN(Cc3ccncc3)CC2)C1=O (stereo not drawn)
Second: CC(C)Cc1noc(CN2CCN(CCO)CC2)n1
The cytotoxicity at 10 µM of the first is lower: -8.24% for the first, -1.22% for the second.

First: O=C(NCCO)Nc1ccc(Cl)cc1-n1cccc1
Second: Cc1cnn(CCNCC(O)COc2ccc(Cl)cc2)c1 (stereo not drawn)
The cytotoxicity at 10 µM of the first is higher: 7.82% for the first, -12.6% for the second.

Compared with `Cn1cc(C2(C)CN(Cc3ccc(O)c(Cl)c3)CCO2)cn1` (stereo not drawn), `Cn1cc(C(=O)N2CCCC2c2ccc3c(c2)OCCO3)ccc1=O` (stereo not drawn) is higher in cytotoxicity at 10 µM: -4.12% for the first, 3.92% for the second.

Compared with `CCN(Cc1ccc(Cl)s1)S(=O)(=O)CCOC`, `CCc1ccc2c(c1)C(CCNC(=O)c1sccc1C)C(=O)N2` (stereo not drawn) is lower in cytotoxicity at 10 µM: 12.1% for the first, -52.3% for the second.

Going from `COc1ccc(CCC(=O)N2CCNCC2C(=O)N2CCOCC2)cc1` (stereo not drawn) to `CC(C)[C@@H]1CN(C(=O)CCc2ccc(F)cc2)C[C@H]1C(=O)O`, the cytotoxicity at 10 µM falls from 4.34% to -3.97%.

First: COC(=O)CN1CCCn2nc(CCC(=O)N3CCCC3)cc2C1
Second: O=C(COC[C@H]1CC[C@H]2[C@H](CCN2c2ccccn2)O1)N1CCCC1
The cytotoxicity at 10 µM of the first is lower: -204% for the first, 0.748% for the second.

First: CN(C)CCOCC1CN(C(=O)[C@H]2CCCO2)Cc2ccnn2C1 (stereo partly drawn)
Second: c1cncc(COCC2CN(Cc3ccco3)Cc3ccnn3C2)c1 (stereo not drawn)
The cytotoxicity at 10 µM of the first is higher: -0.422% for the first, -14.4% for the second.

Going from `Cc1cccc(C2CCCN(S(=O)(=O)c3cccnc3)C2)n1` (stereo not drawn) to `Cc1nccn1-c1ccc(CNS(=O)(=O)N2CCCC(C)C2)cn1` (stereo not drawn), the cytotoxicity at 10 µM rises from 4.05% to 5.39%.

Going from `CC(C)(C)CN1CCCC(c2nccnc2Nc2cnccn2)C1` (stereo not drawn) to `CC(C)(C)c1n[nH]c(C2CN(CCc3cccs3)CCO2)n1` (stereo not drawn), the cytotoxicity at 10 µM falls from 5.37% to -7.36%.

Going from `NCc1n[nH]c(-c2ccc(Br)cc2)n1` to `Cc1c(O)oc(-c2ccc(Br)cc2)nc1=O`, the cytotoxicity at 10 µM falls from 19.7% to -1.56%.

Compared with `Cc1cc(C)c(CNC(=O)NCCC2CCCO2)c(=O)[nH]1` (stereo not drawn), `COc1ccc2c(c1)CCCN(C(=O)NCC1CCCO1)C2` (stereo not drawn) is higher in cytotoxicity at 10 µM: -6.33% for the first, 1.06% for the second.

Going from `CC(C)c1nccn1C1CCCN(C(=O)CCNS(C)(=O)=O)C1` (stereo not drawn) to `CCn1cnnc1CNC(=O)N1CCN(C(C)C)CC1`, the cytotoxicity at 10 µM falls from -3.71% to -18.1%.

Going from `NCC1CCCCN1C(=O)Cc1cccc(Cl)c1` (stereo not drawn) to `O=C1CN(C(=O)C2CCCCC2)CC(O)CN1Cc1ccc(Cl)cc1` (stereo not drawn), the cytotoxicity at 10 µM rises from -5.36% to 6.02%.

First: CCN1C[C@H]2C3(CCN(C(=O)NC(C)C)CC3)CC[C@@]2(C(=O)NC)C1
Second: CCOCCn1nc(C)cc1C(=O)N1CCCC[C@H](N(C)C)C1
The cytotoxicity at 10 µM of the first is lower: -106% for the first, -3.68% for the second.

First: COc1ccc(-c2nccn2C[C@@H]2CCCN3CCCC[C@H]23)cc1
Second: c1cn(Cc2ccc(N3CCCN(C4CCCC4)CC3)nc2)cn1
The cytotoxicity at 10 µM of the first is lower: 4.71% for the first, 12% for the second.

First: O=C1CCCCCN1Cc1ncnn1Cc1c(F)cccc1Cl
Second: O=C(NC[C@H]1CCCC[C@H]1O)c1cccc2[nH]c(-c3cccs3)nc12
The cytotoxicity at 10 µM of the first is higher: 2.14% for the first, -6.95% for the second.

Going from `Cc1cc(NC(=O)CN2CCCC(Cn3nc(C)nc3C)C2)n(C)n1` (stereo not drawn) to `COc1ccc(S(=O)(=O)N2CCn3nc(C)nc3C2)cc1C`, the cytotoxicity at 10 µM rises from -9.54% to 9.68%.

Going from `CS(=O)(=O)N1CCC(CNc2cc(Cl)ccc2C#N)CC1` to `COc1cccc(CNC(=O)c2nc3c(o2)CN(S(C)(=O)=O)C3)c1`, the cytotoxicity at 10 µM falls from 14.9% to 8.65%.

First: NCC1CCN(c2nc(C3CCCC3)nc3c2CCNCC3)C1 (stereo not drawn)
Second: CC(Cn1cncc1-c1cnn(C2CCCCC2)c1)N1CCCCC1 (stereo not drawn)
The cytotoxicity at 10 µM of the first is higher: 16.1% for the first, 2.87% for the second.

First: COc1ccc(S(=O)(=O)Nc2cccnc2-n2cncn2)cc1C
Second: CC(C)N(Cc1cccnc1)C(=O)CCSc1ccc(C#N)cc1
The cytotoxicity at 10 µM of the first is lower: -6.87% for the first, 27.1% for the second.

Compared with `CCc1cccc(N2CCC(NC(=O)c3ccoc3C)CC2)c1`, `CC(NC(=O)COc1ccccc1I)C1CC1` (stereo not drawn) is higher in cytotoxicity at 10 µM: -10.8% for the first, 2.72% for the second.

Compared with `c1cncc(C2COC3(CCN(Cc4ccsc4)CC3)C2)c1` (stereo not drawn), `CCS(=O)(=O)N1CC(c2nc(-c3ccsc3)no2)C1` is lower in cytotoxicity at 10 µM: -3.74% for the first, -8.25% for the second.

Going from `CCC(C)(NCC(=O)NC(C)C)c1nc(C)cs1` (stereo not drawn) to `Cc1nn(C)c(C)c1CCC(=O)N(C)Cc1ccc(C#N)cc1`, the cytotoxicity at 10 µM falls from -2.06% to -2.45%.

Compared with `CCCc1nnc(NC2CCN(C3CCOCC3)CC2)o1`, `CC1=Nc2c(c(=O)[nH]n2C2CCOCC2)C(c2cccc(Br)c2)S1` (stereo not drawn) is higher in cytotoxicity at 10 µM: -4.92% for the first, 5.91% for the second.

`CCc1nnc(NC(=O)c2c3c(nn2C2CCS(=O)(=O)C2)CCC3)s1` (stereo not drawn) showed a cytotoxicity at 10 µM of -4.28%.
